Measurements as given in paper PMC4251658 (Biochemistry, 2012).
Values joined by “and” are separate entries in the source; they are usually repeats but may differ in a detail not shown here. Equal entries are not always repeated. Where two headings read alike, the source gives them in different places. Marks after values point to notes of the source that are not given here.

Tests used:
[1] = molecular target: T1, PCP hydroxylase (Sphingobium chlorophenolicum, UniProt P42535); type: biochemical; conditions: 100 μM substrate, 160 μM NADPH
T1 sequence (P42535 1-538): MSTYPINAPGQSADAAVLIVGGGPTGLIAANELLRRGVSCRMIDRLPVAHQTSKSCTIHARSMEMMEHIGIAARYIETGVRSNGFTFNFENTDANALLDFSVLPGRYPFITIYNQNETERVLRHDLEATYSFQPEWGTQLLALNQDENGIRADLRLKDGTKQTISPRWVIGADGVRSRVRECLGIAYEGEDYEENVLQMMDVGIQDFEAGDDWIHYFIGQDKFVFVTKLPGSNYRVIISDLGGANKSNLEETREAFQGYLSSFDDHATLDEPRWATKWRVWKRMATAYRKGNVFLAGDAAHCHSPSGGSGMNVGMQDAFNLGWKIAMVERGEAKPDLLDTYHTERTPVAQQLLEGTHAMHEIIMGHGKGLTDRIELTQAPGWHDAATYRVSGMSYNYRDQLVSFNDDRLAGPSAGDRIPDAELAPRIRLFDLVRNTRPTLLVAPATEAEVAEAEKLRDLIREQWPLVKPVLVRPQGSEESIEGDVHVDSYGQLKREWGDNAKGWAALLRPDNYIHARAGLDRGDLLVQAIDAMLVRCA

[2] = molecular target: T1, PCP hydroxylase; test: Hydrogen peroxide assay; type: biochemical; conditions: 100 μM substrate, 160 μM NADPH
Procedure, shortened: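 Reaction samples or H2O2 standards were added to freshly prepared reagent (250 μM Fe(II) ammonium sulfate, 25 mM H2SO4, 100 μM xylenol orange, 100 mM sorbitol) and incubated 30–45 min at room temperature. A560 was read against a prior standard curve. Reactions contained substrate or effector (100 μM) and NADPH (160 μM), run in triplicate; average rates came from at least three separate experiments.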

[3] = molecular target: T1, PCP hydroxylase; test: HPLC analysis of the products formed by PCP hydroxylase; type: biochemical; conditions: for PCP, reaction components after 1 min incubation at room temperature / TCHQ, reaction components after 1 min incubation at room temperature / THTH, reaction components after 1 min incubation at room temperature / TCP, reaction components after 1 min incubation at room temperature: reactant 100 μM, PCP hydroxylase 10 μM, NADPH 300 μM
Procedure, shortened: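 His6-tagged enzyme expressed in E. coli M15(pReP4). Substrate (100 μM) in 50 mM potassium phosphate pH 7.5 with 25 μM ascorbate, plus 6 mM β-ME where included to trap TCBQ as THTH. Enzyme (10 μM) and NADPH (300 μM) added as indicated, 1 min at room temperature. Quenched into ethyl acetate with p-nitrophenol internal standard, dried, redissolved in TFA/acetonitrile; HPLC detection at 295, 310 and 350 nm.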

[4] = molecular target: T1, PCP hydroxylase; test: Spectroscopic assays of enzyme activity, steady-state kinetic parameters; type: biochemical; conditions: 160 μM NADPH; for kcat for hydroxylation reaction: in the presence of 6 mM β-ME, ambient O2 (apparent)
[5] = tested on: PCP hydroxylase; conditions: cited from earlier work
[6] = phenolic proton, in solution; cited from earlier work
[7] = molecular target: T1, PCP hydroxylase; test: Determination of dissociation constants by absorbance spectroscopy; type: binding; conditions: titration at constant enzyme concentration
[8] = molecular target: the molecule itself; test: SEC
[9] = in the presence of 5 mM ascorbate

**Q.** What does the source list for `Oc1c(Cl)cc(Cl)cc1Cl` [2,4,6-triCP, 2,4,6-trichlorophenol]?
**A.** NADPH /product [1, 9]: 1.5^b; NADPH disappearance [1, 9]: 0.0048 ± 0.003^b s^−1; Product appearance [1, 9]: 0.0033 ± 0.0002^b s^−1; H2O2 appearance [2]: 0.0012 ± 0.0002 s⁻¹

**Q.** Which results are given for `Oc1c(Cl)cccc1Cl` [2,6-DCP, 2,6-dichlorophenol]?
**A.** NADPH /product [1]: 0.9; NADPH disappearance [1]: 0.051 ± 0.004 s⁻¹; Product appearance [1]: 0.060 ± 0.002 s⁻¹; extent of uncoupling (in words) [1]: no uncoupling; H2O2 appearance [2]: 0.0011 ± 0.0002 s⁻¹

**Q.** What does the source list for `Oc1cc(Cl)c(Cl)c(Cl)c1` [3,4,5-triCP, 3,4,5-trichlorophenol]?
**A.** NADPH disappearance [1]: 0.012 ± 0.001 s⁻¹; Product appearance [1]: none; extent of uncoupling (in words) [1]: complete uncoupling

**Q.** What does the source list for `Oc1ccc(Cl)c(Cl)c1` [3,4-DCP]?
**A.** NADPH disappearance [1]: 0.0045 ± 0.0010 s⁻¹; Product appearance [1]: none; extent of uncoupling (in words) [1]: complete uncoupling

**Q.** With `Oc1cc(Cl)cc(Cl)c1` [3,5-DCP, 3,5-dichlorophenol] as the molecule, how does the NADPH disappearance [1] read?
**A.** 0.0079 ± 0.0016 s⁻¹

**Q.** And the Product appearance [1]?
**A.** none

**Q.** What about the “extent of uncoupling (in words)” value [1] of the same molecule?
**A.** complete uncoupling

**Q.** What about the H2O2 appearance [2] of the same molecule?
**A.** 0.0029 ± 0.0006 s⁻¹

**Q.** What does the source list for `Oc1c(Cl)c(Cl)c(Cl)c(Cl)c1Cl` [PCP, pentachlorophenol]?
**A.** PCP, reaction components after 1 min incubation at room temperature ([3]; no β-ME, 25 μM ascorbate): 75 ± 1; TCHQ, reaction components after 1 min incubation at room temperature ([3]; no β-ME, 25 μM ascorbate): 18 ± 1; PCP, reaction components after 1 min incubation at room temperature ([3]; β-ME 6, 25 μM ascorbate): 70 ± 2; THTH, reaction components after 1 min incubation at room temperature ([3]; β-ME 6, 25 μM ascorbate): 28 ± 2; kcat for hydroxylation reaction [4]: 0.024 s^−1 and 0.024 ± 0.002^a,b s^−1; NADPH /product [1, 9]: 1.3^b; NADPH disappearance [1, 9]: 0.025 ± 0.001^b s^−1; Product appearance [1, 9]: 0.020 ± 0.003^b s^−1; H2O2 appearance [2]: 0.0070 ± 0.0009 s⁻¹; NADPH consumed for each PCP consumed [5]: 2 equivalents; O2 consumed for each PCP consumed [5]: 1.4 equivalents; pKa [6]: 4.5

**Q.** What does the source list for `Oc1c(Cl)c(Cl)c(O)c(Cl)c1Cl` [TCHQ, tetrachlorohydroquinone]?
**A.** conversion to THTH ([3]; incubation with the enzyme in the presence of NADPH and β-ME for one minute): 23%; TCHQ, reaction components after 1 min incubation at room temperature ([3]; β-ME 6, 25 μM ascorbate): 77 ± 2; THTH, reaction components after 1 min incubation at room temperature ([3]; β-ME 6, 25 μM ascorbate): 23 ± 2; Dissociation constants (in words) [7]: low micromolar range; concentration above which substrate inhibition is seen ([4]; 6 mM β-ME): > 40 µM; kcat for hydroxylation reaction [4]: > 0.015^a,b s^−1; NADPH /product ([1]; in the presence of 6 mM β-ME): 6.3^c; NADPH disappearance ([1]; in the presence of 6 mM β-ME): 0.030 ± 0.003^c s^−1; Product appearance ([1]; in the presence of 6 mM β-ME): 0.0048 ± 0.0004^c s^−1; H2O2 appearance [2]: 0.035 ± 0.005 s⁻¹

**Q.** With `Oc1c(Cl)c(Cl)cc(Cl)c1Cl` [TCP, 2,3,5,6-tetrachlorophenol] as the molecule, how does the “TCHQ, reaction components after 1 min incubation at room temperature” value ([3]; no β-ME, 25 μM ascorbate) read?
**A.** 78 ± 11

**Q.** And the “TCP, reaction components after 1 min incubation at room temperature” value ([3]; no β-ME, 25 μM ascorbate)?
**A.** 10 ± 1

**Q.** And the “TCHQ, reaction components after 1 min incubation at room temperature” value ([3]; β-ME 6, 25 μM ascorbate)?
**A.** 75 ± 8

**Q.** And the “TCP, reaction components after 1 min incubation at room temperature” value ([3]; β-ME 6, 25 μM ascorbate)?
**A.** 10 ± 1

**Q.** And the “THTH, reaction components after 1 min incubation at room temperature” value ([3]; β-ME 6, 25 μM ascorbate)?
**A.** 9 ± 1

**Q.** What about the “Dissociation constants (in words)” value [7] of the same molecule?
**A.** low micromolar range

**Q.** And the “Hill coefficient nH” value [4]?
**A.** 2

**Q.** And the NADPH /product [1]?
**A.** 1.5

**Q.** And the NADPH disappearance [1]?
**A.** 0.111 ± 0.018 s⁻¹

**Q.** What about the Product appearance [1] of the same molecule?
**A.** 0.076 ± 0.008 s⁻¹

**Q.** And the H2O2 appearance [2]?
**A.** 0.0132 ± 0.008 s⁻¹

B1: His6-tagged PCP hydroxylase (pentachlorophenol hydroxylase, PcpB) (enzyme, Sphingobium chlorophenolicum, UniProt P42535 1-538, looked up)
chain: T1 sequence (P42535 1-538)
**Q.** With B1 as the molecule, how does the “stoichiometry N” value [8] read?
**A.** 2
